According to ChEMBL document CHEMBL1240495, “Alpha,beta-unsaturated N-acylpyrrole peptidyl derivatives: new proteasome inhibitors” (J Med Chem, 2010):
Peptide text beside a SMILES is read from it. * marks the point of attachment. Cbz = O=C(OCc1ccccc1)*

Experiments:
[1] = Inhibition of chymotrypsin-like activity of 20S proteasome in human LCL cells after 12 hrs
[2] = test system: 20S proteasome beta1 subunit (Homo sapiens); assay: Inhibition of PGPH catalytic activity of 20S proteasome beta1 in human LCL cells after 12 hrs
[3] = Inhibition of trypsin-like activity of 20S proteasome beta2 from human LCL cells after 30 mins
[4] = test system: 20S proteasome beta1 subunit (Homo sapiens); assay: Inhibition of PGPH catalytic activity of 20S proteasome beta1 in human LCL cells after 12 hrs by in vivo assay
[5] = Inhibition of trypsin-like activity of 20S proteasome beta 2 in human LCL cells after 12 hrs by in vivo assay
How it was run: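 LCLs exposed to inhibitor for 12 h at 37 °C. Proteasomes then partially purified and incubated 30 min at 37 °C in activity buffer with Suc-LLVY-AMC (chymotrypsin-like), Boc-LRR-AMC (trypsin-like) or Z-LLE-AMC (postacidic). Fluorescence read at ex 360/em 465 nm.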

[6] = test system: 20S proteasome beta5 subunit (Homo sapiens); assay: Inhibition of chymotrypsin-like activity of 20S proteasome beta5 in human LCL cells after 12 hrs by in vivo assay
[7] = Cytotoxicity against human LCL cells at 10 uM after 3 days by trypan blue exclusion assay; format: cell-based; conditions: 72 h
How it was run: (§1)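 LCL and Burkitt's lymphoma JiJoye cells seeded in duplicate at 50 × 10³ cells/mL in medium with 10% FCS. Exposed to 0.1–10 μM compound or medium alone. Viability and proliferation followed for 3 days by Trypan blue exclusion and cell counting.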

JIYOYE = assay: Cytotoxicity against human Jijoye cells at 10 uM after 3 days by trypan blue exclusion assay; format: cell-based; conditions: 72 h
How it was run: as §1

Row | Structure (SMILES) | IC50 [1] [nM] | IC50 [2] [nM] | IC50 [3] [nM] | IC50 [4] [nM] | IC50 [5] [nM] | IC50 [6] [nM] | Activity [7] | Activity (JIYOYE)
1 | CC(C)C[C@@H](/C=C/C(=O)n1cccc1)NC(=O)[C@H](CC(C)C)NC(=O)[C@H](CC(C)C)NC(=O)OCc1ccccc1 | 7890 | 91 | > 10000 | – | – | – | – | –
2 | CC[C@H](C)[C@H](NC(=O)[C@H]([C@@H](C)CC)N(C)C(C)=O)C(=O)N[C@H](C(=O)N[C@@H](CC(C)C)C(=O)[C@@]1(C)CO1)[C@@H](C)O [EPOXOMYCIN] | 5 | – | – | – | – | – | – | –
3 | CC(C)C[C@@H](/C=C/C(=O)n1cccc1)NC(=O)[C@H](CC(C)C)NC(=O)[C@H](CC(C)C)NC(=O)CCCCCNC(=O)OCc1ccccc1 | > 10000 | 155 | > 10000 | – | – | – | – | –
4 | CC(C)C[C@@H](C=O)NC(=O)[C@H](CC(C)C)NC(=O)[C@H](CC(C)C)NC(=O)OCc1ccccc1 [MG-132] (Cbz-Leu-Leu-Leu-aldehyde) | 2 | – | 1080 | – | – | – | – | –
5 | CC(C)C[C@@H](/C=C/C(=O)n1cccc1)NC(=O)[C@H](CO)NC(=O)[C@@H](NC(=O)OCc1ccccc1)C(C)C | > 10000 | 122 | > 10000 | – | – | – | – | –
6 | Cc1c(O)cccc1C(=O)N[C@H](C(=O)N[C@@H](CO)C(=O)N[C@H](/C=C/C(=O)n1cccc1)CC(C)C)C(C)C | > 10000 | 178 | > 10000 | – | – | – | – | –
7 | CC(C)C[C@@H](/C=C/C(=O)n1cccc1)NC(=O)[C@H](CC(C)C)NC(=O)[C@H](CC(C)C)NC(=O)CCCCCCCNC(=O)OCc1ccccc1 | > 10000 | 62 | > 10000 | 116 | > 10000 | > 10000 | – | –
8 | CC(C)C[C@@H](/C=C/C(=O)n1cccc1)NC(=O)[C@H](CO)NC(=O)[C@@H](NC(=O)CCCCCNC(=O)OCc1ccccc1)C(C)C | > 10000 | 97 | > 10000 | 147 | > 10000 | > 10000 | – | –
9 | Cc1c(O)cccc1C(=O)N[C@@H](CC(C)C)C(=O)N[C@@H](CC(C)C)C(=O)N[C@H](/C=C/C(=O)n1cccc1)CC(C)C | 3630 | 65 | > 10000 | 135 | > 10000 | 5600 | Not Active | Not Active
10 | CC(C)C[C@@H](/C=C/C(=O)n1cccc1)NC(=O)[C@H](CO)NC(=O)[C@@H](NC(=O)CCCCCCCNC(=O)OCc1ccccc1)C(C)C | 5080 | 36 | > 10000 | 58 | > 10000 | > 10000 | Not Active | Not Active
